Assay results from ChEMBL document CHEMBL1143580 (J Med Chem, 2005).

How the values were obtained:
[1] = Inhibitory constant for [3H]YM-09151-2 binding to Dopamine receptor D2-like in porcine striatal membranes; NA= not active until 1e-5M; assay type: cell membranes, Sus scrofa
[2] = Inhibitory constant for [3H]YM-09151-2 binding to Dopamine receptor D2-like in porcine striatal membranes; assay type: cell membranes, Sus scrofa, Striatum, Membrane
[3] = species: Rattus norvegicus; assay: Amount of cAMP level in rat neostriatal membranes after incubation at 1 uM; assay type: functional
Outline: (§1)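 Rat striatal membranes; adenylyl cyclase reaction in 0.1 M Tris-HCl pH 8.3, 10 mM MgCl2, 0.1 M KCl, 37 °C, 60 min; compounds at 1, 10, 100 µM. Stopped with HCl (final 0.01 M) plus 5 min boiling, centrifuged, filtered. cAMP quantified by reverse-phase HPLC at 254 nm against standards, confirmed by cAMP EIA; pmol/mg protein, mean ± SEM of triplicates.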

[4] = species: Rattus norvegicus; assay: Amount of cAMP level in rat neostriatal membranes after incubation at 10 uM; assay type: functional; outline: as §1
[5] = species: Rattus norvegicus; assay: Amount of cAMP level in rat neostriatal membranes after incubation at 100 uM; assay type: functional; outline: as §1
[6] = species: Rattus norvegicus; assay: Amount of cGMP level in rat neostriatal membranes after incubation at 10 uM; assay type: functional
Outline: (§2)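 Rat striatal membranes in 0.1 M phosphate buffer pH 7.0 with MgCl2 and 2.25 mM IBMX at 37 °C; reaction started with 54 µM GTP, 60 min at 37 °C; compounds at 0.1, 1.0, 10 µM. Stopped with HCl, boiled 5 min, centrifuged, filtered; cGMP measured by reverse-phase HPLC at 254 nm against standards, confirmed by cGMP EIA; mean ± SEM of triplicates.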

[7] = species: Rattus norvegicus; assay: Amount of cGMP level in rat neostriatal membranes after incubation at 0.1 uM; assay type: functional; outline: as §2
[8] = species: Rattus norvegicus; assay: Amount of cGMP level in rat neostriatal membranes after incubation at 1.0 uM; assay type: functional; outline: as §2
[9] = Inhibitory constant for Dopamine receptor D1-like
[10] = Inhibitory constant for Dopamine receptor D2-like
[11] = molecular target: Adenylate cyclase type 2 (Rattus norvegicus) (UniProt P26769); assay: Inhibition of basal striatal adenylyl cyclase activity in rat neostriatal membrane at 100 uM; assay type: functional, cell membranes
Outline: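 Rat striatal membranes incubated 60 min at 37 °C in 0.1 M Tris-HCl pH 8.3, 10 mM MgCl2, 0.1 M KCl. Reaction stopped with HCl (0.01 M final) and 5 min boiling. Filtered supernatant analysed for cAMP by reverse-phase HPLC at 254 nm against standards, confirmed by cAMP EIA. Tested at 1, 10 and 100 µM. Triplicates reported as mean ± SEM.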

[12] = species: Rattus norvegicus; assay: Decrease of basal cAMP concentration mediated by striatal adenylyl cyclase activity in rat neostriatal membrane at 100 uM; assay type: functional; outline: as §1
[13] = species: Rattus norvegicus; assay: Amount of cGMP in rat neostriatal membranes after incubation at 10 uM; assay type: functional; outline: as §2
[14] = species: Rattus norvegicus; assay: Amount of cGMP in rat neostriatal membranes after incubation at 0.1 uM; assay type: functional; outline: as §2
[15] = species: Rattus norvegicus; assay: Amount of cGMP in rat neostriatal membranes after incubation at 1.0 uM; assay type: functional; outline: as §2

Chain of Adenylate cyclase type 2 (Rattus norvegicus) (P26769 whole entry): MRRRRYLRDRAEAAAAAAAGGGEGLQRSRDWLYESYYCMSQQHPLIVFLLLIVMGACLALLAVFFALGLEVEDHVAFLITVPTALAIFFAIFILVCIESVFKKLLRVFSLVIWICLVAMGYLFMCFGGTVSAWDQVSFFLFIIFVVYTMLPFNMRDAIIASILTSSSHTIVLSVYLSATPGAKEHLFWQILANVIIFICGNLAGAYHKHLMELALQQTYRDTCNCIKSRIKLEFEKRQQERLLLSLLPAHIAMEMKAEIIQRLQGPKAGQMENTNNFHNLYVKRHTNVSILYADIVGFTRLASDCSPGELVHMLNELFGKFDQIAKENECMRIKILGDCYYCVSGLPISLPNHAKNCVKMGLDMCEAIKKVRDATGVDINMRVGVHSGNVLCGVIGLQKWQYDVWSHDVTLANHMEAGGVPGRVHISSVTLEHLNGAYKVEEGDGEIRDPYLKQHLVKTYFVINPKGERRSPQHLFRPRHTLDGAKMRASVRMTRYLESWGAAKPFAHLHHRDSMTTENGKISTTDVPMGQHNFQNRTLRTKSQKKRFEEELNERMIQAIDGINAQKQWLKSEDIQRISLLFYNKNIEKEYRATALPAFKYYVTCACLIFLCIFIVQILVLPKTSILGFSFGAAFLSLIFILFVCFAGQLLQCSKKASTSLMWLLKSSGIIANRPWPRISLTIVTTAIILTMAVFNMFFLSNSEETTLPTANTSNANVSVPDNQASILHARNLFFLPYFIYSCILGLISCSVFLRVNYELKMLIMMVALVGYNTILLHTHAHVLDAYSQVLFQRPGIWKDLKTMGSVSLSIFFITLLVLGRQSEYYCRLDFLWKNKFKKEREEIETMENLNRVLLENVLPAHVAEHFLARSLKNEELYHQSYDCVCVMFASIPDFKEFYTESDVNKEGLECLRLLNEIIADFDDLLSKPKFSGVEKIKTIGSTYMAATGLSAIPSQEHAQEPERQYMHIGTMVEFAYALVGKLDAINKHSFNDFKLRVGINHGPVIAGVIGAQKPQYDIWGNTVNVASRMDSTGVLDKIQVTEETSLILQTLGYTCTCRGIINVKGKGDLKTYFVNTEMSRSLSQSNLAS

SMILES | Ki [2] | cGMP content (pmol/mg protein) [6] | cGMP content (pmol/mg protein) [7] | cGMP content (pmol/mg protein) [8] | other results
Br.CN(C)[C@@H]1Cc2cc(O)c(F)cc2[C@H]1c1ccccc1 | – | – | – | – | Ki [1]: Not Active
NCCc1ccc(O)c(O)c1 | – | 4.02 | 11.7 | 6.15 | cAMP content (pmol/mg protein) [3]: 95.1; cAMP content (pmol/mg protein) [4]: 89.8; cAMP content (pmol/mg protein) [5]: 85.6
CN[C@@H]1Cc2cc(F)c(OC)cc2[C@H]1c1ccccc1 | 2.6 µM | – | – | – | –
COc1cc2c(cc1F)C[C@@H](N)[C@@H]2c1ccccc1 | 17 µM | – | – | – | –
CN[C@@H]1Cc2cc(OC)c(F)cc2[C@H]1c1ccccc1 | 3.1 µM | – | – | – | –
CN1CCc2cc(F)c(O)cc2C1C1(c2ccccc2Cl)CC1 (stereo not drawn) | – | – | – | – | Ki [9]: 0.00018 µM; Ki [10]: 0.45 µM
CCCN(CCc1ccccc1)CCc1cccc(O)c1 | – | 3.78 | 10.4 | 7.45 | cAMP content (pmol/mg protein) [3]: 104; cAMP content (pmol/mg protein) [4]: 93.1; cAMP content (pmol/mg protein) [5]: 79.3; inhibition [11]: 25%
C=CCN(C)[C@@H]1Cc2cc(OC)c(F)cc2[C@H]1c1ccccc1 | 0.31 µM | – | – | – | –
CCCN(C)[C@@H]1Cc2cc(O)c(F)cc2[C@H]1c1ccccc1 | 0.24 µM | 5.56 | 11.5 | 7.45 | –
Oc1cc2c(cc1O)C(c1ccccc1)CNCC2 (stereo not drawn) | – | 18.2 | 12.4 | 17.4 | –
CCCN(CCC)[C@@H]1Cc2cc(F)c(O)cc2[C@H]1c1ccccc1 | 0.92 µM | 4.37 | 11.6 | 7.32 | –
CCCN(CCC)[C@@H]1Cc2cc(F)c(OC)cc2[C@H]1c1ccccc1 | 0.17 µM | 5.79 | 10.6 | 6.97 | –
C=CCN(C)[C@@H]1Cc2cc(F)c(O)cc2[C@H]1c1ccccc1 | 0.96 µM | – | – | – | –
CCCN(C)[C@@H]1Cc2cc(F)c(OC)cc2[C@H]1c1ccccc1 | 0.48 µM | 3.9 | 10.4 | 6.86 | –
CCN1CCCC1CNC(=O)c1cc(S(N)(=O)=O)ccc1OC (stereo not drawn) | – | 17.7 | 12.5 | 17.3 | –
CCCN(C)[C@@H]1Cc2cc(OC)c(F)cc2[C@H]1c1ccccc1 | 0.27 µM | 3.78 | 11.2 | 4.96 | cAMP content (pmol/mg protein) [3]: 105; cAMP content (pmol/mg protein) [4]: 103; cAMP content (pmol/mg protein) [5]: 84.6
CN1CCc2cc(Cl)c(O)cc2[C@@H](c2ccccc2)C1 | – | – | – | – | cGMP content (pmol/mg protein) [13]: 6.15; cGMP content (pmol/mg protein) [14]: 11.5; cGMP content (pmol/mg protein) [15]: 6.62
C=CCN(C)[C@@H]1Cc2cc(F)c(OC)cc2[C@H]1c1ccccc1 | 0.64 µM | – | – | – | –

Further lines, with some results ahead:

Ki [2] | SMILES | cGMP content (pmol/mg protein) [6] | cGMP content (pmol/mg protein) [7] | cGMP content (pmol/mg protein) [8] | other results
15 µM | N[C@@H]1Cc2cc(O)c(F)cc2[C@H]1c1ccccc1 | – | – | – | –
4.3 µM | CN[C@@H]1Cc2cc(O)c(F)cc2[C@H]1c1ccccc1 | – | – | – | –
12 µM | CCCN(CCC)[C@@H]1Cc2cc(O)c(F)cc2[C@H]1c1ccccc1 | – | – | – | –
4.5 µM | CN(C)[C@@H]1Cc2cc(F)c(O)cc2[C@H]1c1ccccc1 | – | – | – | –
5.1 µM | CN[C@@H]1Cc2cc(F)c(O)cc2[C@H]1c1ccccc1 | – | – | – | –
19 µM | N[C@@H]1Cc2cc(F)c(O)cc2[C@H]1c1ccccc1 | – | – | – | –
1.9 µM | COc1cc2c(cc1F)C[C@@H](N(C)C)[C@@H]2c1ccccc1 | – | – | – | –
0.55 µM | CCCN(CCC)[C@@H]1Cc2cc(OC)c(F)cc2[C@H]1c1ccccc1 | – | – | – | –
0.65 µM | CCCN(C)[C@@H]1Cc2cc(F)c(O)cc2[C@H]1c1ccccc1 | 1.78 | 10.9 | 5.79 | cAMP content (pmol/mg protein) [3]: 103; cAMP content (pmol/mg protein) [4]: 93; cAMP content (pmol/mg protein) [5]: 74.4; Decrease [12]: 30%
4.3 µM | COc1cc2c(cc1F)[C@@H](c1ccccc1)[C@H](N(C)C)C2 | – | – | – | –
0.64 µM | C=CCN(C)[C@@H]1Cc2cc(O)c(F)cc2[C@H]1c1ccccc1 | – | – | – | –
12 µM | COc1cc2c(cc1F)[C@@H](c1ccccc1)[C@H](N)C2 | – | – | – | –
